Test results as given in ChEMBL document CHEMBL4831478, “Bispecific Estrogen Receptor α Degraders Incorporating Novel Binders Identified Using DNA-Encoded Chemical Library Screening” (J Med Chem, 2021).

Tests used:
MCF7 [1] = assay: Antiproliferative activity against human MCF7 cells assessed as growth inhibition preincubated with estradiol for 30 mins followed by compound addition and measured after 72 hrs by CellTiter-Glo assay; type: functional
Estrogen receptor [2] = biological target: Estrogen receptor (Homo sapiens, UniProt P03372, S463P); assay: Binding affinity to ERalpha S463P mutant (unknown origin) expressed in Escherichia coli preincubated for 15 mins followed by ligand addition and measured after 1 hr by fluorescent polarization assay
Chain of Estrogen receptor (Homo sapiens, UniProt P03372, S463P) (P03372 whole entry S463P, the tested form may be a part): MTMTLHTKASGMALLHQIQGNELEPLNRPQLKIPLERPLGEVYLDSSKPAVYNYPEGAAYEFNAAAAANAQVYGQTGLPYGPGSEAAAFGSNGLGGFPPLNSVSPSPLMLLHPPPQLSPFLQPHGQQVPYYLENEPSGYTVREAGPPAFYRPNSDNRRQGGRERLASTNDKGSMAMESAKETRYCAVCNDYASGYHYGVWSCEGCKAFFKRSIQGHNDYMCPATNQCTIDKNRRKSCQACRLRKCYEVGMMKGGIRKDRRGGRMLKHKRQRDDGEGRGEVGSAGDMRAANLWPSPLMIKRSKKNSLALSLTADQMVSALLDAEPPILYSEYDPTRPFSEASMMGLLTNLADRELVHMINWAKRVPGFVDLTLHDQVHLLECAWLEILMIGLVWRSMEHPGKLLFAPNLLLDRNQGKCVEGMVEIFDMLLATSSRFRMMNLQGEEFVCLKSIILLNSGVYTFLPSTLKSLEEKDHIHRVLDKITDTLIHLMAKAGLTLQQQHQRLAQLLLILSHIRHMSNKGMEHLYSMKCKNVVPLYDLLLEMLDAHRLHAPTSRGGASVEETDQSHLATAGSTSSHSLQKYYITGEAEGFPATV
In short: (§1)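 ERα LBD (aa 307–554), WT or D538G, S463P, Y537S, with N-terminal Avi-Tev-His tag, expressed in E. coli T7 Express (20 °C, 12 h, IPTG). Purified by Ni-NTA then size exclusion. Compound preincubated with protein 15 min, fluorescent ligand added, 1 h at room temperature. FP read ex 485/em 535 nm; duplicate runs averaged.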

MCF7 [3] = assay: Antiproliferative activity against human MCF7 cells assessed as growth inhibition preincubated with estradiol for 30 mins followed by compound addition and measured after 7 days by CellTiter-Glo assay; type: functional; conditions: MCF7, 168 h, time 7 day
In short: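 MCF7 cells seeded in hormone-deprived media for 72 h. All wells except minimum-signal controls received 0.1 nM estradiol for 30 min, then compound in a 10-point dose series. Incubated 7 days at 37 °C, 5% CO2; ATP content read by CellTiter-Glo 2.0. Duplicate runs averaged.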

Estrogen receptor [4] = biological target: T1, Estrogen receptor (Homo sapiens, UniProt P03372); assay: Binding affinity to recombinant His-tagged ERalpha LBD (307 to 554 residue) (unknown origin) expressed in Escherichia coli preincubated for 15 mins followed by ligand addition and measured after 1 hr by fluorescent polarization assay; in short: as §1
T1 sequence (P03372 whole entry): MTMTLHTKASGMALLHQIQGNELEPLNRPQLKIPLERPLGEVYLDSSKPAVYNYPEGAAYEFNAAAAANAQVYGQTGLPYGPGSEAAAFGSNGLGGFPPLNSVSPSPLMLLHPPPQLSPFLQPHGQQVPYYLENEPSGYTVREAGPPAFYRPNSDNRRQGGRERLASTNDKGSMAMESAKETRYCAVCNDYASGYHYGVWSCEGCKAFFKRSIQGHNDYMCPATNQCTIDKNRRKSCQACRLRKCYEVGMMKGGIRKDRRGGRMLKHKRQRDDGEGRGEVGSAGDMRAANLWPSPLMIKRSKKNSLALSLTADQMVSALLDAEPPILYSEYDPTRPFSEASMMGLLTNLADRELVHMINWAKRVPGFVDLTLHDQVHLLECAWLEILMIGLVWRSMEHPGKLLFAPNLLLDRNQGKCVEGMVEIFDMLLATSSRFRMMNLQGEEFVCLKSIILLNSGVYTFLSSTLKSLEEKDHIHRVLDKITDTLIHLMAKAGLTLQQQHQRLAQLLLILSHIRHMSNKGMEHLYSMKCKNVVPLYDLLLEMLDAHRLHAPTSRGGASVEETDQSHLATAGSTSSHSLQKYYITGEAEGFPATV

Estrogen receptor [5] = biological target: Estrogen receptor (Homo sapiens, UniProt P03372, D538G); assay: Binding affinity to ERalpha D538G mutant (unknown origin) expressed in Escherichia coli preincubated for 15 mins followed by ligand addition and measured after 1 hr by fluorescent polarization assay; in short: as §1
Chain of Estrogen receptor (Homo sapiens, UniProt P03372, D538G) (P03372 whole entry D538G): as the sequence (P03372 whole entry S463P, the tested form may be a part) above, with P463S, D538G counted along it

Estrogen receptor [6] = biological target: Estrogen receptor (Homo sapiens, UniProt P03372, Y537S); assay: Binding affinity to ERalpha Y537S mutant (unknown origin) expressed in Escherichia coli preincubated for 15 mins followed by ligand addition and measured after 1 hr by fluorescent polarization assay; in short: as §1
Chain of Estrogen receptor (Homo sapiens, UniProt P03372, Y537S) (P03372 whole entry Y537S): as the sequence (P03372 whole entry S463P, the tested form may be a part) above, with P463S, Y537S counted along it

[7] = biological target: T2, Estrogen receptor (Homo sapiens) (UniProt P03372); assay: Induction of ERalpha degradation in human MCF7 cells assessed as degradation maximum incubated for 48 hrs under starved CSS media condition by Western blot analysis relative to control; type: cell-based
T2 sequence (whole entry): T1 sequence (P03372 whole entry)
In short: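 MCF7 cells in hormone-deprived media (agonist mode) or full-serum media (antagonist mode) were treated with 1 μM compound over a 48 h time course. Cells were lysed and ERα was detected by western blot, with tubulin as the normalizer.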

Estrogen receptor [8] = biological target: T1, Estrogen receptor; assay: Induction of ERalpha degradation in human MCF7 cells assessed as decrease in ERalpha protein expression incubated for 48 hrs under hormone-deprived medium by Western blot analysis; type: cell-based
In short: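 In-cell western: MCF7 seeded in hormone-deprived media for 72 h, then 10-point dose series in the same media for 48 h. Minimum-signal control compound at 1 μM. Cells fixed (4% formaldehyde), permeabilized (0.1% Triton X-100), blocked (3% fish gelatin), stained for ERα and α-tubulin, imaged; ERα normalized to tubulin.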

[9] = Microsomal stability in mouse liver microsomes assessed as intrinsic clearance measured upto 60 mins; type: ADME, Microsome; conditions: read-out: CLH
In short: (§2)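 Compounds at 2 μM final incubated with pooled human or male mouse liver microsomes. Percent remaining measured at 0, 15, 30, 45 and 60 min and used to calculate in vitro half-life.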

[10] = Half life in CD1 mouse at 10 mg/kg, sc administered as single dose […]; type: ADME, organism-based; conditions: in vivo
[11] = Half life in CD1 mouse at 0.3 mg/kg, iv administered as cassette dosing […]; type: ADME, organism-based; conditions: in vivo
[12] = AUCinfinity in CD1 mouse at 10 mg/kg, sc administered as single dose […]; type: ADME, organism-based; set-up: route subcutaneous, dose 10 mg/kg; conditions: in vivo
[13] = Microsomal stability in human liver microsomes assessed as intrinsic clearance measured upto 60 mins; type: ADME, Microsome; conditions: read-out: CLH; in short: as §2
[14] = Bioavailability in CD1 mouse at 10 mg/kg, sc administered as single dose […]; type: ADME, organism-based; conditions: in vivo
[15] = Clearance in CD1 mouse at 0.3 mg/kg, iv administered as cassette dosing […]; type: ADME, organism-based; conditions: in vivo
[16] = Volume of distribution at steady state in CD1 mouse at 0.3 mg/kg, iv administered as cassette dosing […]; type: ADME, organism-based; conditions: in vivo, read-out: Vdss
[17] = Apparent permeability of compound across apical to basolateral side in MDCK cells; type: ADME, cell-based, Canis lupus familiaris; conditions: dog
[18] = Solubility of compound; type: physicochemical
Estrogen receptor [19] = biological target: T1, Estrogen receptor; assay: Induction of ERalpha degradation in human MCF7 cells assessed as decrease in ERalpha protein expression incubated for 48 hrs by Western blot analysis; type: cell-based
[20] = Cmax in CD1 mouse at 10 mg/kg, sc administered as single dose […]; type: ADME, organism-based; set-up: route subcutaneous, dose 10 mg/kg; conditions: in vivo
[21] = Plasma protein binding in human; type: ADME, cell-free; conditions: read-out: PPB
Estrogen receptor [22] = biological target: T1, Estrogen receptor; assay: Induction of ERalpha degradation in human MCF7 cells assessed as decrease in ERalpha protein expression incubated for 24 hrs by Western blot analysis; type: cell-based
MCF7 [23] = assay: Antiproliferative activity against human MCF7 cells assessed as growth inhibition preincubated with estradiol for 30 mins followed by compound addition and measured after 7 days by CellTiter-Glo assay; conditions: MCF7, 7 days
[24] = Toxicity in CD1 mouse xenografted with human MCF7 cells assessed as change in body weight at 3 mg/mouse, sc administered once weekly for 28 days; conditions: in vivo, 672 h
MCF7 [25] = assay: Antitumor activity against human MCF7 cells xenografted in CD1 mouse assessed as tumor growth inhibition at 3 mg/kg, sc administered once daily for 28 days by caliper method; conditions: 672 h, read-out: TGI

Row | Compound | GI50 (MCF7 [1]) [µM] | IC50 (Estrogen receptor [2]) [nM] | GI50 (MCF7 [3]) [nM] | IC50 (Estrogen receptor [4]) [nM] | IC50 (Estrogen receptor [5]) [nM] | IC50 (Estrogen receptor [6]) [nM] | further results
1 | CN(Cc1cccc(O)c1Cl)C(C1CCCC1)C(F)(F)F (stereo not drawn) | 0.46 | 110 | > 10000 | 71 | 45 | 24 | 
2 | Oc1cccc(CN(CCCN2CCCCC2)CC2(c3ccccc3F)CCCC2)c1Cl |  |  |  | 960 |  |  | 
3 | CN(Cc1cccc(O)c1Cl)CC1(c2ccccc2OCCN2CCCCC2)CCCC1 | > 10 |  | 3140 | > 10000 |  |  | 
4 | CN(Cc1cccc(O)c1Cl)CC1(c2ccc(OCCN3CCCCC3)cc2F)CCCC1 | < 0.005 |  | > 10000 | 62 |  |  | 
5 | CN[C@H](C)C(=O)N[C@H](C(=O)N1CCC[C@H]1c1nc(C(=O)c2ccc(F)cc2)cs1)C1CCN(C(=O)COCCOCc2cn(CCOc3ccc(Cn4c(-c5ccc(O)cc5)c(C)c5cc(O)ccc54)cc3)nn2)CC1 |  |  | > 10000 | 52 |  |  | DC50 (Estrogen receptor [22]): > 10 µM; GI50 (MCF7 [23]): > 10 µM
6 | C[C@]12CC[C@@H]3c4ccc(O)cc4C[C@@H](CCCCCCCCC[S+]([O-])CCCC(F)(F)C(F)(F)F)[C@H]3[C@@H]1CC[C@@H]2O (stereo partly drawn) [FULVESTRANT] |  |  |  |  |  |  | Activity [24]: Non-Toxic; inhibition in vivo at 3 mg/kg (MCF7 [25]): 91.6%
7 | Oc1cccc(CN(CCOCCN2CCCCC2)CC2(c3ccccc3F)CCCC2)c1Cl | > 10 |  | 3100 | 83 |  |  | 
8 | Oc1cccc(CN(CCN2CCCCC2)CC2(c3ccccc3F)CCCC2)c1Cl |  |  |  | > 10000 |  |  | 

Further lines, with some results ahead:

Row | GI50 (MCF7 [1]) [µM] | IC50 (Estrogen receptor [2]) [nM] | GI50 (MCF7 [3]) [nM] | IC50 (Estrogen receptor [4]) [nM] | IC50 (Estrogen receptor [5]) [nM] | IC50 (Estrogen receptor [6]) [nM] | Compound | further results
9 | > 10 |  | 68 | 8 |  |  | Oc1cccc(CN(CC2(c3ccccc3F)CCCC2)c2ccc(OCCN3CCCCC3)cc2)c1Cl | Activity [7]: 70%; DC50 (Estrogen receptor [8]): 15 nM
10 | > 10 | 2.1 | 3250 | 1.6 | 4.7 | 3.2 | Cc1c(-c2ccc(O)cc2)n(Cc2ccc(OCCn3cc(COCCOc4cccc5c4C(=O)N(C4CCC(=O)NC4=O)C5=O)nn3)cc2)c2ccc(O)cc12 (stereo not drawn) | DC50 (Estrogen receptor [8]): 2500 nM
11 | < 0.005 |  | > 10000 | 15 |  |  | Oc1cccc(CN(CC2(c3ccccc3F)CCCC2)c2ccccc2)c1Cl | 
12 | > 10 | 21 | 247 | 11 | 287 | 8.1 | Cc1ncsc1-c1ccc([C@H](C)NC(=O)[C@@H]2C[C@@H](O)CN2C(=O)[C@@H](NC(=O)COCc2cn(CCOc3ccc(Cn4c(-c5ccc(O)cc5)c(C)c5cc(O)ccc54)cc3)nn2)C(C)(C)C)cc1 | DC50 (Estrogen receptor [8]): 20 nM
13 | 0.55 | 21 | > 10000 | 15 | 7.2 | 8.1 | CN(Cc1cccc(O)c1Cl)CC1(c2ccccc2F)CCCC1 | 
14 | > 10 | 6 | 211 | 22 | 9.3 | 15 | Cc1ncsc1-c1ccc([C@H](C)NC(=O)[C@@H]2C[C@@H](O)CN2C(=O)[C@@H](NC(=O)COCCOCCOCc2cn(CCOc3ccc(Cn4c(-c5ccc(O)cc5)c(C)c5cc(O)ccc54)cc3)nn2)C(C)(C)C)cc1 | DC50 (Estrogen receptor [8]): 9 nM
15 | > 10 | 170 | 165 | 17 | 269 | 332 | Cc1ncsc1-c1ccc([C@H](C)NC(=O)[C@@H]2C[C@@H](O)CN2C(=O)[C@H](NC(=O)COCc2cn(CCOc3ccc(N(Cc4cccc(O)c4Cl)CC4(c5ccccc5F)CCCC4)cc3)nn2)C(C)(C)C)cc1 | microsomal CLint [9]: 199 µL/min/mg; half-life [10]: 1260 min; half-life [11]: 162 min; AUC(0-inf) [12]: 9.8 µM·h; microsomal CLint [13]: 31 µL/min/mg; bioavailability [14]: 83%; clearance [15]: 20 mL/min/kg; Vd [16]: 1.24 L/kg; Papp A→B [17]: < 0.1 ×10⁻⁶ cm/s; solubility [18]: < 0.2 µM; DC50 (Estrogen receptor [19]): 4.2 nM; Cmax [20]: 1500 nM; fraction unbound [21]: < 0.004
16 | > 10 | 18 | 335 | 22 | 27 | 38 | Cc1ncsc1-c1ccc([C@H](C)NC(=O)[C@@H]2C[C@@H](O)CN2C(=O)[C@@H](NC(=O)COCCOCc2cn(CCOc3ccc(Cn4c(-c5ccc(O)cc5)c(C)c5cc(O)ccc54)cc3)nn2)C(C)(C)C)cc1 | DC50 (Estrogen receptor [8]): 20 nM
17 | > 10 | 24 | 51 | 7.3 | 40 | 61 | CN[C@@H](C)C(=O)N[C@H](C(=O)N1CCC[C@H]1c1nc(C(=O)c2cccc(OCCOCc3cn(CCOc4ccc(Cn5c(-c6ccc(O)cc6)c(C)c6cc(O)ccc65)cc4)nn3)c2)cs1)C1CCCCC1 | DC50 (Estrogen receptor [19]): 174 nM
18 | > 10 | 14 | 34 | 5.3 | 29 | 52 | Cc1ncsc1-c1ccc(CNC(=O)N2C[C@H](O)CC2C(=O)[C@H](NC(=O)C2(F)CC2)C(C)(C)C)c(OCCOCc2cn(CCOc3ccc(Cn4c(-c5ccc(O)cc5)c(C)c5cc(O)ccc54)cc3)nn2)c1 (stereo partly drawn) | DC50 (Estrogen receptor [19]): 27 nM
